In ChEMBL document CHEMBL4765252, “Design, synthesis, and biological evaluation of novel 4H-chromen-4-one derivatives as antituberculosis agents against multidrug-resistant tuberculosis” (Eur J Med Chem, 2020):
In brackets after ≈: the same amount, converted by molar mass.

Experiments:
[1] = system: Mycobacterium tuberculosis; experiment: Antitubercular activity against Mycobacterium tuberculosis H37Rv assessed as inhibition of bacterial growth; type: functional
[2] = system: Mycobacterium tuberculosis; experiment: Antitubercular activity against Mycobacterium tuberculosis H37Rv assessed as inhibition of bacterial growth measured after 7 days by resazurin assay; type: functional; conditions: 168 h, time 7 day
[3] = Metabolic stability of the compound in mouse liver microsomes assessed as parent compound remaining […]; type: ADME, Microsome; conditions: read-out: Stabilty
[4] = Metabolic stability of the compound in human liver microsomes; type: ADME, Microsome
[5] = system: Vero; experiment: Cytotoxicity against African green monkey Vero cells assessed as reduction in cell viability; type: cell-based; conditions: Chlorocebus sabaeus
[6] = Metabolic stability of the compound in mouse liver microsomes; type: ADME, Microsome
In short: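 Compound was incubated with mouse liver microsomes plus NADPH for 30 min. Remaining substrate concentration was normalized to the time-zero concentration and given as % remaining. The stability call was made from incubations run without the NADPH cofactor.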

[7] = Selectivity index, ratio of IC50 for African green monkey Vero cells to MIC for Mycobacterium tuberculosis H37Rv; type: toxicity; conditions: read-out: Selectivity Index
In short: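 SI was calculated as Vero cell cytotoxicity IC50 divided by H37Rv MIC, both in μg/mL.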

[8] = system: Mycobacterium tuberculosis; experiment: Antitubercular activity against Mycobacterium tuberculosis H37Rv assessed as inhibition of bacterial growth incubated for 6 days by MABA assay; type: functional; conditions: 144 h, time 6 day
[9] = Oral bioavailability in BALB/c mouse at 100 mg/kg; type: ADME, organism-based; conditions: in vivo
[10] = Elimination half life in BALB/c mouse at 5 mg/kg, iv administered as single dose; type: ADME, organism-based; conditions: in vivo, read-out: beta t1/2 (converted)
[11] = system: Mycobacterium tuberculosis; experiment: In vivo antitubercular activity against Mycobacterium tuberculosis H37Rv infected in BALB/c mouse assessed as reduction in bacterial burden in lungs at 100 mg/kg, po administered for 21 days (reference value: 5.35 +/-0.17 log10CFU); type: functional; conditions: time 21 day
[12] = Cmax in BALB/c mouse at 100 mg/kg, po administered as single dose; type: ADME, organism-based; set-up: route oral, dose 100 mg/kg; conditions: in vivo
[13] = Volume of distribution in BALB/c mouse at 5 mg/kg, iv administered as single dose; type: ADME, organism-based; conditions: in vivo
[14] = MRT (0 to t) in BALB/c mouse at 5 mg/kg, iv administered as single dose; type: ADME, organism-based; conditions: in vivo
[15] = MRT (0 to infinity) in BALB/c mouse at 5 mg/kg, iv administered as single dose; type: ADME, organism-based; conditions: in vivo
[16] = AUC (0 to t) in BALB/c mouse at 100 mg/kg, po administered as single dose; type: ADME, organism-based; set-up: dose 100 mg/kg; conditions: in vivo
[17] = MRT (0 to infinity) in BALB/c mouse at 100 mg/kg, po administered as single dose; type: ADME, organism-based; conditions: in vivo
[18] = Tmax in BALB/c mouse at 100 mg/kg, po administered as single dose; type: ADME, organism-based; conditions: in vivo
[19] = AUC (0 to infinity) in BALB/c mouse at 100 mg/kg, po administered as single dose; type: ADME, organism-based; set-up: time infinity, route oral, dose 100 mg/kg; conditions: in vivo
[20] = AUC (0 to t) in BALB/c mouse at 5 mg/kg, iv administered as single dose; type: ADME, organism-based; set-up: dose 5 mg/kg; conditions: in vivo
[21] = MRT (0 to t) in BALB/c mouse at 100 mg/kg, po administered as single dose; type: ADME, organism-based; conditions: in vivo
[22] = AUC (0 to infinity) in BALB/c mouse at 5 mg/kg, iv administered as single dose; type: ADME, organism-based; set-up: time infinity, route intravenous, dose 5 mg/kg; conditions: in vivo
[23] = Cmax in BALB/c mouse at 5 mg/kg, iv administered as single dose; type: ADME, organism-based; set-up: route intravenous, dose 5 mg/kg; conditions: in vivo
[24] = Toxicity in BALB/c mouse infected with Mycobacterium tuberculosis H37Rv assessed as body weight at 100 mg/kg, po administered for 21 days (reference value: 21.32 +/- 1.03 gms); type: organism-based; conditions: in vivo, 504 h, time 21 day
[25] = Clearance in BALB/c mouse at 5 mg/kg, iv administered as single dose; type: ADME, organism-based; conditions: in vivo
[26] = Elimination half life in BALB/c mouse at 100 mg/kg, po administered as single dose; type: ADME, organism-based; conditions: in vivo, read-out: beta t1/2 (converted)
[27] = system: Mycobacterium tuberculosis; experiment: microbe, parasite or virus in culture; conditions: mc2-7000, 144 h
[28] = Toxicity in BALB/c mouse infected with Mycobacterium tuberculosis H37Rv assessed as body weight at 25 mg/kg, po administered for 21 days (reference value: 21.32 +/- 1.03 gms); type: organism-based; conditions: in vivo, 504 h, time 21 day
[29] = system: Mycobacterium tuberculosis; experiment: In vivo antitubercular activity against Mycobacterium tuberculosis H37Rv infected in BALB/c mouse assessed as reduction in bacterial burden in lungs at 25 mg/kg, po administered for 21 days (reference value: 5.35 +/-0.17 log10CFU); type: functional; conditions: time 21 day

## CN(C)Cc1c(O)ccc2oc(-c3ccc(O)cc3)cc(=O)c12
[1]
  MIC: > 32 µg/mL

## CCOC(=O)c1c(-c2ccccc2)oc2ccc(O)c(CN3CCC3)c2c1=O
[1]
  MIC: 14.1 µg/mL

## O=c1cc(-c2ccccc2)oc2ccc(O)c(CN3CC4(CSC4)C3)c12
[1]
  MIC: 31.1 µg/mL

## O=c1cc(-c2ccc(O)cc2)oc2ccc(O)c(CNC3CCCCC3)c12
[1]
  MIC: > 32 µg/mL

## O=c1cc(-c2ccc(O)cc2)oc2ccc(O)c(CN3CCCCCC3)c12
[1]
  MIC: 7.2 µg/mL

## Cc1ccc(-c2cc(=O)c3c(CN4CCC4)c(O)ccc3o2)cc1
[1]
  MIC: 6.52 µg/mL

## CCN(CC)Cc1c(O)ccc2oc(-c3ccc(O)cc3)cc(=O)c12
[1]
  MIC: 29.9 µg/mL

## O=c1cc(-c2ccc(O)cc2)oc2ccc(O)c(CN3CCCCC3)c12
[1]
  MIC: 3.84 µg/mL

## C=CCCCCCCC[C@H]1C(=O)O[C@@H]1CCCCCNC(=O)c1ccc(N(C)C)cc1
[2]
  MIC: 1.6 µM (≈ 0.686 µg/mL)

## CNC(=O)c1c(-c2ccccc2)oc2ccc(O)c(CN3CCCC3)c2c1=O
[1]
  MIC: > 32 µg/mL

## CNC(=O)c1c(-c2ccccc2)oc2ccc(O)c(CN3CCC3)c2c1=O
[1]
  MIC: > 32 µg/mL

## CNC(=O)c1c(-c2ccccc2)oc2ccc(O)c(CN3CCCCC3)c2c1=O
[1]
  MIC: > 32 µg/mL

## O=c1c(-c2ccc(O)cc2)coc2ccc(O)c(CN3CCCCC3)c12
[1]
  MIC: > 32 µg/mL

## CO[C@H]1/C=C/O[C@@]2(C)Oc3c(C)c(O)c4c(O)c(c(/C=N/N5CCN(C)CC5)c(O)c4c3C2=O)NC(=O)/C(C)=C\C=C\[C@H](C)[C@H](O)[C@@H](C)[C@@H](O)[C@@H](C)[C@H](OC(C)=O)[C@@H]1C [RIFAMPIN]
[1]
  MIC: 0.057 µg/mL

## O=c1cc(-c2ccccc2)oc2ccc(O)c(CN3CCCCC3)c12
[1]
  MIC: 3.12 µg/mL

## O=c1cc(-c2ccc(O)cc2)oc2ccc(O)c(CN3CCCC3)c12
[3]
  remaining at 0.5 h: 102%
[4]
  Stabilty: Stable
[5]
  IC50: 8.8 µg/mL (≈ 26.1 µM)
[1]
  MIC: 0.938 µg/mL
[6]
  Stabilty: Stable
[7]
  selectivity ratio: 9

## O=c1cc(-c2ccc(F)cc2)oc2ccc(O)c(CN3CCC3)c12
[1]
  MIC: 3.55 µg/mL

## COC(=O)c1c(NC(=O)c2c(F)c(F)c(F)c(F)c2F)sc2c1CCCCC2
[1]
  MIC: 1 µM

## O=c1cc(-c2ccc(Cl)cc2)oc2ccc(O)c(CN3CCC3)c12
[1]
  MIC: 28.5 µg/mL

## CCOC(=O)c1c(-c2ccc(O)cc2)oc2ccc(O)c(CN3CCCC3)c2c1=O
[1]
  MIC: > 32 µg/mL

## CCOC(=O)c1c(-c2ccccc2)oc2ccc(O)c(CN3CCCCC3)c2c1=O
[1]
  MIC: 31.9 µg/mL

## O=c1cc(-c2ccc(O)cc2)oc2ccc(O)c(CN3CCOCC3)c12
[1]
  MIC: > 32 µg/mL

## CCOC(=O)c1c(NC(=O)c2c(F)c(F)c(F)c(F)c2F)sc2c1CCN(CC)C2
[8]
  MIC: 0.23 µM (≈ 0.103 µg/mL)

## CCOC(=O)c1c(NC(=O)c2c(F)c(F)c(F)c(F)c2F)sc(C(N)=O)c1C
[1]
  MIC: 0.5 µM

## O=c1cc(-c2ccc(O)cc2)oc2ccc(O)c(CN3CCC3)c12
[9]
  bioavailability: 20.5%
[10]
  half-life: 1.28 h
[11]
  Activity: 4.77 log10CFU
[3]
  remaining at 0.5 h: 96%
[12]
  Cmax: 1660 ng/mL
[4]
  Stabilty: Stable
[5]
  IC50: 53.1 µg/mL (≈ 164 µM)
[1]
  MIC: 0.45 µg/mL
[13]
  Vd: 8.86 L/kg
[14]
  MRT last: 0.61 h
[15]
  MRT inf: 0.69 h
[16]
  AUC(0-t): 4220 ng·h/mL
[17]
  MRT inf: 1.82 h
[18]
  Tmax: 0.25 h
[6]
  Stabilty: Stable
[19]
  AUC(0-inf): 4290 ng·h/mL
[7]
  selectivity ratio: 117
[20]
  AUC(0-t): 1030 ng·h/mL
[21]
  MRT last: 1.7 h
[22]
  AUC(0-inf): 1040 ng·h/mL
[23]
  Cmax: 4460 ng/mL
[24]
  Activity: 20.57 g
[25]
  clearance: 80.1 mL/min/kg
[26]
  half-life: 1.42 h

## O=c1cc(-c2ccc(O)cc2)oc2ccc(O)c(CN3CC4(CSC4)C3)c12
[1]
  MIC: 15.3 µg/mL

## O=c1cc(-c2ccccc2)oc2ccc(O)c(CN3CCCC3)c12
[1]
  MIC: 3.68 µg/mL

## CCOC(=O)c1c(-c2ccc(O)cc2)oc2ccc(O)c(CN3CCC3)c2c1=O
[1]
  MIC: 7.91 µg/mL

## O=c1cc(-c2ccccc2)oc2ccc(O)c(CN3CCC3)c12
[1]
  MIC: 3.22 µg/mL

## COc1ccc(-c2cc(=O)c3cc(O)ccc3o2)cc1
[1]
  MIC: > 32 µg/mL

## COc1ccc(-c2cc(=O)c3c(CN4CCCCC4)c(O)ccc3o2)cc1
[1]
  MIC: 7.3 µg/mL

## CNC(=O)c1c(-c2ccc(O)cc2)oc2ccc(O)c(CN3CCCCC3)c12
[1]
  MIC: 0.047 µg/mL
[27]
  MIC: 0.09 µM (≈ 0.0342 µg/mL)

## CCOC(=O)c1c(-c2ccccc2)oc2ccc(O)c(CN3CCCC3)c2c1=O
[1]
  MIC: > 32 µg/mL

## NNC(=O)c1ccncc1 [ISONIAZID]
[1]
  MIC: 0.039 µg/mL
[28]
  Activity: 20.9 g
[29]
  Activity: 1.76 log10CFU
